These results are taken from ChEMBL document CHEMBL1146454, “Antifungal 3-butylisocoumarins from Asteraceae-Anthemideae” (J Nat Prod, 2004).

≈ marks a conversion by molar mass, not a printed value. Calls of active or inactive are those of the source. The calls are words filed in the database; no cut-off is given here.

One assay relates to Cladosporium herbarum. The experiment in a line: Antifungal activity against Cladosporium herbarum assessed as inhibition zone in mycelial layer assessed per spot by TLC bioautography assay. In kind it is functional. A digest of the protocol:
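TLC bioautography with Cladosporium herbarum strain VIAM-MA1511 as the mycelial layer. Compounds were applied as a dilution series from 100 to 25 μg/spot, and plates were held 3 days. The MIC was the first amount in the series that gave a homogeneous inhibition zone in the mycelial layer.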

In another assay the test system is Pyricularia grisea. Nature of the assay: Antifungal activity against Pyricularia grisea assessed as inhibition of germ-tube development by microdilution method. In kind it is functional, organism-based. A digest of the protocol:
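Pyricularia grisea isolate from infected rice leaves (Thailand), tested in 4% malt extract broth by microdilution. Stock in acetone/malt extract emulsified with 0.2% Tween 80, diluted 2-fold; final range 200–0.78 μg/mL. Inoculum 10⁴ CFU conidia per well. Incubated 16 h at room temperature, stopped with lactophenol blue. Germ-tube size measured by pixel counts of 10 conidia per well. EC50/EC90 by probit; MIC is the first concentration giving total inhibition.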
A general note: In broth dilution the organism is exposed to a series of concentrations in liquid medium.

As a reminder, the EC50 is the concentration at which the effect is half-maximal. On to `CC[C@@H]1O[C@H]1c1cc2ccccc2c(=O)o1`, for which the MIC in the assay with Cladosporium herbarum was 25 µg; in the assay on Pyricularia grisea, above 200 µg/mL. Further, the EC50 in the assay on Pyricularia grisea was found to be 93 µg/mL (≈ 430 µM).

Broadly, the EC90 is the point of the concentration-response curve where the effect stands at 90%. For the compound `CC/C=C(\Br)c1cc2ccccc2c(=O)o1`, in the assay on Cladosporium herbarum, the MIC was below 25 µg. In the assay on Pyricularia grisea, the EC50 was found to be 2 µg/mL (≈ 7.17 µM), the EC90 is 9 µg/mL (≈ 32.2 µM) and the MIC worked out at 12 µg/mL (≈ 43 µM).

With `CC#CCc1cc2cccc(O)c2c(=O)o1`, the result in the assay with Cladosporium herbarum was inactive. In addition, in the assay with Pyricularia grisea, the EC50 turned out to be 2 µg/mL (≈ 9.34 µM), the EC90 stood at 102 µg/mL (≈ 476 µM) and the MIC stood at 100 µg/mL (≈ 467 µM).

In the case of `CC[C@@H](O)[C@H](O)c1cc2ccccc2c(=O)o1` (relative stereo), the outcome in the assay on Pyricularia grisea was inactive.

As for `CCCC(Br)c1cc2ccccc2c(=O)o1` (centres undefined), in the assay on Cladosporium herbarum, the MIC was determined as 25 µg. For the same compound, in the assay on Pyricularia grisea, the EC50 stood at 35 µg/mL (≈ 124 µM), the EC90 worked out at 96 µg/mL (≈ 341 µM) and the MIC is 100 µg/mL (≈ 356 µM).

With `CC[C@H](Cc1cc2ccccc2c(=O)o1)OC`, the MIC in the assay with Cladosporium herbarum is above 100 µg. Moreover, in the assay on Pyricularia grisea, the result was inactive.

For the compound `CC/C=C/c1cc2ccccc2c(=O)o1`, the MIC in the assay on Cladosporium herbarum came out at 100 µg. Besides, in the assay with Pyricularia grisea, the EC50 is 11 µg/mL (≈ 54.9 µM), the EC90 is 19 µg/mL (≈ 94.9 µM) and the MIC is 25 µg/mL (≈ 125 µM).

Regarding `CC[C@H](O)Cc1cc2ccccc2c(=O)o1`, the values for the MIC in the assay with Cladosporium herbarum and in the assay with Pyricularia grisea were 100 µg and above 200 µg/mL, respectively. Also, the concentration for a half-maximal effect (EC50) in the assay on Pyricularia grisea amounted to 25 µg/mL (≈ 115 µM).

Regarding `CC(=O)/C=C/c1cc2ccccc2c(=O)o1`, the MIC in the assay with Cladosporium herbarum was below 25 µg. In addition, in the assay on Pyricularia grisea, the EC50 was determined as 5 µg/mL (≈ 23.3 µM), the 90% effect concentration (EC90) was found to be 21 µg/mL (≈ 98 µM) and the MIC was found to be 25 µg/mL (≈ 117 µM).

Regarding `CCCCc1cc2ccccc2c(=O)o1` [DIHYDROARTEMIDIN], in the assay with Cladosporium herbarum, the MIC came out at 100 µg. In the assay with Pyricularia grisea, the EC50 came to 10 µg/mL (≈ 49.4 µM), the EC90 was 40 µg/mL (≈ 198 µM) and the MIC was found to be 50 µg/mL (≈ 247 µM).

As to `CCCCNC(=O)n1c(NC(=O)OC)nc2ccccc21` [BENOMYL], the MIC with Cladosporium herbarum was below 25 µg. In the assay with Pyricularia grisea, the EC50 turned out to be 0.06 µg/mL (≈ 0.207 µM) and the MIC is 200 µg/mL (≈ 689 µM).

As for `CN(CC[C@H](N)CC(=O)N[C@H]1C=C[C@H](n2ccc(N)nc2=O)O[C@@H]1C(=O)O)C(=N)N` [BLASTICIDIN_S], in the assay on Pyricularia grisea, the EC50 was found to be 13 µg/mL (≈ 30.8 µM) and the MIC was above 200 µg/mL.

In the case of `O=c1occc2ccccc12` [ISOCOUMARIN], in the assay with Pyricularia grisea, the EC50 turned out to be 83 µg/mL (≈ 568 µM) and the MIC is above 200 µg/mL.

As to `CC#CCc1cc2ccccc2c(=O)o1` [CAPILLARIN], the outcome in the assay on Cladosporium herbarum was inactive. Moreover, in the assay with Pyricularia grisea, the EC50 was found to be 37 µg/mL (≈ 187 µM), the EC90 came to 92 µg/mL (≈ 464 µM) and the MIC was 100 µg/mL (≈ 504 µM).

In the case of `CC/C=C/c1cc2cccc(O)c2c(=O)o1`, in the assay with Cladosporium herbarum, the MIC is above 100 µg. In the assay with Pyricularia grisea, the EC50 was 4 µg/mL (≈ 18.5 µM), the EC90 came out at 19 µg/mL (≈ 87.9 µM) and the MIC came out at 25 µg/mL (≈ 116 µM).

As for `CO/N=C(/C(=O)OC)c1ccccc1COc1ccccc1C` [KRESOXIM-METHYL], in the assay on Pyricularia grisea, the EC50 is 0.003 µg/mL (≈ 0.00957 µM) and the MIC was above 200 µg/mL.

As to `CC/C=C/c1cc2c(O)cccc2c(=O)o1` [ARTEMIDINOL], the MIC in the assay on Cladosporium herbarum is above 100 µg. Moreover, in the assay with Pyricularia grisea, the EC50 is 12 µg/mL (≈ 55.5 µM), the EC90 stood at 32 µg/mL (≈ 148 µM) and the MIC came out at 50 µg/mL (≈ 231 µM).

In the case of `CC[C@H](O)[C@H](O)c1cc2ccccc2c(=O)o1` (relative stereo), the outcome in the assay with Pyricularia grisea was inactive.

Consider `CCC(Br)C(Br)c1cc2ccccc2c(=O)o1` (centres undefined), for which, in the assay with Cladosporium herbarum, the MIC worked out at 100 µg.

Turning to `CCC#Cc1cc2ccccc2c(=O)o1` [CORFIN], the MIC in the assay with Cladosporium herbarum was above 100 µg. Besides, in the assay on Pyricularia grisea, the EC50 was 3 µg/mL (≈ 15.1 µM), the EC90 turned out to be 99 µg/mL (≈ 499 µM) and the MIC is 100 µg/mL (≈ 504 µM).

Turning to `CC(=O)OC(C)/C=C/c1cc2ccccc2c(=O)o1` (centres undefined), the MIC in the assay with Cladosporium herbarum was determined as 50 µg. In the assay on Pyricularia grisea, the concentration for a half-maximal effect (EC50) was determined as 8 µg/mL (≈ 31 µM), the 90% effect concentration (EC90) was 30 µg/mL (≈ 116 µM) and the MIC stood at 50 µg/mL (≈ 194 µM).

Turning to `C[C@@H](O)/C=C/c1cc2ccccc2c(=O)o1`, the MIC in the assay with Cladosporium herbarum is 100 µg. Besides, in the assay on Pyricularia grisea, the 50% effective concentration (EC50) was determined as 140 µg/mL (≈ 647 µM), the EC90 amounted to 292 µg/mL (≈ 1350 µM) and the MIC was above 200 µg/mL.

For the compound `C=C/C=C/c1cc2ccccc2c(=O)o1`, the MIC with Cladosporium herbarum worked out at 25 µg. Further, in the assay on Pyricularia grisea, the EC50 was found to be 14 µg/mL (≈ 70.6 µM), the EC90 turned out to be 45 µg/mL (≈ 227 µM) and the MIC stood at 50 µg/mL (≈ 252 µM).

On to `COc1cc(O)c2c(c1)C[C@@H](C)OC2=O`, for which the MIC in the assay with Cladosporium herbarum amounted to 25 µg. Further, in the assay with Pyricularia grisea, the EC50 is 47 µg/mL (≈ 226 µM), the EC90 was 106 µg/mL (≈ 509 µM) and the MIC worked out at 200 µg/mL (≈ 961 µM).

Regarding `CC(O)C#Cc1cc2ccccc2c(=O)o1` (centres undefined), in the assay with Cladosporium herbarum, the MIC amounted to 100 µg. In addition, in the assay with Pyricularia grisea, the EC50 was 0.9 µg/mL (≈ 4.2 µM) and the MIC was found to be 50 µg/mL (≈ 233 µM).

`CC[C@H]1O[C@@H]1c1cc2ccccc2c(=O)o1` (racemic): the MIC in the assay on Cladosporium herbarum amounted to 50 µg. Moreover, the result in the assay with Pyricularia grisea was inactive.

Turning to `CCCC(O)c1cc2ccccc2c(=O)o1` (centres undefined), the MIC in the assay on Cladosporium herbarum stood at 100 µg. Besides, in the assay with Pyricularia grisea, the EC50 worked out at 37 µg/mL (≈ 170 µM), the EC90 was 83 µg/mL (≈ 380 µM) and the MIC amounted to 100 µg/mL (≈ 458 µM).

Consider `CC(C)CC(=O)OCC#CCc1cc2ccccc2c(=O)o1` [CAPILLARIN ISOVALERATE], for which the result in the assay on Cladosporium herbarum was inactive. Further, in the assay on Pyricularia grisea, the EC50 is 5 µg/mL (≈ 16.8 µM), the concentration for an effect of 90% (EC90) worked out at 13 µg/mL (≈ 43.6 µM) and the MIC was 25 µg/mL (≈ 83.8 µM).

Consider `COC1=CC(=O)C[C@@H](C)[C@]12Oc1c(Cl)c(OC)cc(OC)c1C2=O` [GRISEOFULVIN], for which, in the assay on Pyricularia grisea, the EC50 stood at 4 µg/mL (≈ 11.3 µM) and the MIC was above 200 µg/mL.

For the compound `CCCC(Br)(Br)c1cc2ccccc2c(=O)o1`, in the assay on Cladosporium herbarum, the MIC is 50 µg. Besides, in the assay with Pyricularia grisea, the EC50 is 22 µg/mL (≈ 61.1 µM) and the MIC was above 200 µg/mL.
